Measured values published in ChEMBL document CHEMBL1126160, “Synthesis and structure-activity relationships of 7-diazabicycloalkylquinolones, including danofloxacin, a new quinolone antibacterial agent for veterinary medicine” (J Med Chem, 1992).
In brackets after ≈: the same amount, converted by molar mass.

System: not listed separately
Test: In vitro evaluation for antibacterial activity against anaerobically grown Treponema hyodysenteriae (94A007)
Type: functional
Settings: Brachyspira hyodysenteriae

Compound | MIC
O=C(O)c1cn(-c2ccc(F)cc2F)c2c(F)c(N3C[C@@H]4C[C@H]3CN4)c(F)cc2c1=O | 3.13 µg/mL (≈ 7.22 µM)
C=Cn1cc(C(=O)O)c(=O)c2cc(F)c(N3CC[C@H]4CCC(C3)N4C)cc21 | 3.13 µg/mL (≈ 8.43 µM)
CCn1cc(C(=O)O)c(=O)c2cc(F)c(N3C[C@H]4CC[C@@H](C3)N4C)c(F)c21 | 6.25 µg/mL (≈ 16.6 µM)
CN1[C@@H]2CC[C@H]1CN(c1c(F)cc3c(=O)c(C(=O)O)cn(C4CC4)c3c1Cl)C2 | > 3.13 µg/mL
Cl.O.O=C(O)c1cn(-c2ccc(F)cc2)c2cc(N3CCN4CCC3CC4)c(F)cc2c1=O | 0.78 µg/mL

System: Escherichia coli
Test: In vitro antibacterial activity against aerobically grown Escherichia coli (51A538)
Type: functional
Settings: not given
Summary of the method: (§1)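 Agar dilution MICs. Aerobic strains were tested on brain heart infusion agar and incubated aerobically at 37 °C for 18–20 h.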

Compound | MIC
O=C(O)c1cn(-c2ccc(F)cc2F)c2c(F)c(N3C[C@@H]4C[C@H]3CN4)c(F)cc2c1=O | 0.05 µg/mL (≈ 0.115 µM)
C=Cn1cc(C(=O)O)c(=O)c2cc(F)c(N3CC[C@H]4CCC(C3)N4C)cc21 | 0.78 µg/mL (≈ 2.1 µM)
CCn1cc(C(=O)O)c(=O)c2cc(F)c(N3C[C@H]4CC[C@@H](C3)N4C)c(F)c21 | 0.78 µg/mL (≈ 2.07 µM)
CN1[C@@H]2CC[C@H]1CN(c1c(F)cc3c(=O)c(C(=O)O)cn(C4CC4)c3c1Cl)C2 | 0.39 µg/mL (≈ 0.961 µM)
Cl.O.O=C(O)c1cn(-c2ccc(F)cc2)c2cc(N3CCN4CCC3CC4)c(F)cc2c1=O | 0.2 µg/mL

System: Clostridium perfringens
Test: microbe, parasite or virus in culture
Type: functional
Settings: not given

Compound | MIC
O=C(O)c1cn(-c2ccc(F)cc2F)c2c(F)c(N3C[C@@H]4C[C@H]3CN4)c(F)cc2c1=O | 0.2 µg/mL (≈ 0.462 µM)
C=Cn1cc(C(=O)O)c(=O)c2cc(F)c(N3CC[C@H]4CCC(C3)N4C)cc21 | 0.78 µg/mL (≈ 2.1 µM)
CCn1cc(C(=O)O)c(=O)c2cc(F)c(N3C[C@H]4CC[C@@H](C3)N4C)c(F)c21 | 1.56 µg/mL (≈ 4.13 µM)
CN1[C@@H]2CC[C@H]1CN(c1c(F)cc3c(=O)c(C(=O)O)cn(C4CC4)c3c1Cl)C2 | 0.78 µg/mL (≈ 1.92 µM)
Cl.O.O=C(O)c1cn(-c2ccc(F)cc2)c2cc(N3CCN4CCC3CC4)c(F)cc2c1=O | 0.1 µg/mL

System: Actinobacillus pleuropneumoniae
Test: In vitro antibacterial activity against anaerobically grown Actinobacillus pleuropneumoniae ([…])
Type: functional
Settings: not given
Summary of the method: (§2)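 Agar dilution MICs. Anaerobic strains were tested on tryptose agar with 5% bovine blood and incubated 48 h at 39 °C in an anaerobe chamber under N2/CO2/H2 (80:10:10).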

Compound | MIC
O=C(O)c1cn(-c2ccc(F)cc2F)c2c(F)c(N3C[C@@H]4C[C@H]3CN4)c(F)cc2c1=O | 0.02 µg/mL (≈ 0.0462 µM)
C=Cn1cc(C(=O)O)c(=O)c2cc(F)c(N3CC[C@H]4CCC(C3)N4C)cc21 | 0.78 µg/mL (≈ 2.1 µM)
CCn1cc(C(=O)O)c(=O)c2cc(F)c(N3C[C@H]4CC[C@@H](C3)N4C)c(F)c21 | 0.2 µg/mL (≈ 0.53 µM)
CN1[C@@H]2CC[C@H]1CN(c1c(F)cc3c(=O)c(C(=O)O)cn(C4CC4)c3c1Cl)C2 | 0.2 µg/mL (≈ 0.493 µM)
Cl.O.O=C(O)c1cn(-c2ccc(F)cc2)c2cc(N3CCN4CCC3CC4)c(F)cc2c1=O | 0.05 µg/mL

System: Phocaeicola vulgatus
Test: In vitro antibacterial activity against anaerobically grown Bacteroides vulgatus (78D029)
Type: functional
Settings: not given
Summary of the method: as §2

Compound | MIC
O=C(O)c1cn(-c2ccc(F)cc2F)c2c(F)c(N3C[C@@H]4C[C@H]3CN4)c(F)cc2c1=O | 1.56 µg/mL (≈ 3.6 µM)
C=Cn1cc(C(=O)O)c(=O)c2cc(F)c(N3CC[C@H]4CCC(C3)N4C)cc21 | > 3.13 µg/mL
CCn1cc(C(=O)O)c(=O)c2cc(F)c(N3C[C@H]4CC[C@@H](C3)N4C)c(F)c21 | > 25 µg/mL
CN1[C@@H]2CC[C@H]1CN(c1c(F)cc3c(=O)c(C(=O)O)cn(C4CC4)c3c1Cl)C2 | 0.78 µg/mL (≈ 1.92 µM)
Cl.O.O=C(O)c1cn(-c2ccc(F)cc2)c2cc(N3CCN4CCC3CC4)c(F)cc2c1=O | 0.78 µg/mL

System: Salmonella enterica
Test: In vitro antibacterial activity against aerobically grown Salmonella choleraesuis (58B015)
Type: functional
Settings: not given

Compound | MIC
O=C(O)c1cn(-c2ccc(F)cc2F)c2c(F)c(N3C[C@@H]4C[C@H]3CN4)c(F)cc2c1=O | 0.1 µg/mL (≈ 0.231 µM)
C=Cn1cc(C(=O)O)c(=O)c2cc(F)c(N3CC[C@H]4CCC(C3)N4C)cc21 | 1.56 µg/mL (≈ 4.2 µM)
CCn1cc(C(=O)O)c(=O)c2cc(F)c(N3C[C@H]4CC[C@@H](C3)N4C)c(F)c21 | 1.56 µg/mL (≈ 4.13 µM)
CN1[C@@H]2CC[C@H]1CN(c1c(F)cc3c(=O)c(C(=O)O)cn(C4CC4)c3c1Cl)C2 | 0.78 µg/mL (≈ 1.92 µM)
Cl.O.O=C(O)c1cn(-c2ccc(F)cc2)c2cc(N3CCN4CCC3CC4)c(F)cc2c1=O | 0.2 µg/mL

System: Bordetella bronchiseptica
Test: In vitro antibacterial activity against aerobically grown Bordetella bronchiseptica (73A009)
Type: functional
Settings: not given
Summary of the method: as §1

Compound | MIC
O=C(O)c1cn(-c2ccc(F)cc2F)c2c(F)c(N3C[C@@H]4C[C@H]3CN4)c(F)cc2c1=O | 1.56 µg/mL (≈ 3.6 µM)
C=Cn1cc(C(=O)O)c(=O)c2cc(F)c(N3CC[C@H]4CCC(C3)N4C)cc21 | 1.56 µg/mL (≈ 4.2 µM)
CCn1cc(C(=O)O)c(=O)c2cc(F)c(N3C[C@H]4CC[C@@H](C3)N4C)c(F)c21 | 12.5 µg/mL (≈ 33.1 µM)
CN1[C@@H]2CC[C@H]1CN(c1c(F)cc3c(=O)c(C(=O)O)cn(C4CC4)c3c1Cl)C2 | > 1.56 µg/mL
Cl.O.O=C(O)c1cn(-c2ccc(F)cc2)c2cc(N3CCN4CCC3CC4)c(F)cc2c1=O | 1.56 µg/mL

System: Staphylococcus aureus
Test: In vitro antibacterial activity against aerobically grown Staphylococcus aureus (54B004)
Type: functional
Settings: not given
Summary of the method: as §1

Compound | MIC
O=C(O)c1cn(-c2ccc(F)cc2F)c2c(F)c(N3C[C@@H]4C[C@H]3CN4)c(F)cc2c1=O | 0.39 µg/mL (≈ 0.9 µM)
C=Cn1cc(C(=O)O)c(=O)c2cc(F)c(N3CC[C@H]4CCC(C3)N4C)cc21 | 1.56 µg/mL (≈ 4.2 µM)
CCn1cc(C(=O)O)c(=O)c2cc(F)c(N3C[C@H]4CC[C@@H](C3)N4C)c(F)c21 | 0.39 µg/mL (≈ 1.03 µM)
CN1[C@@H]2CC[C@H]1CN(c1c(F)cc3c(=O)c(C(=O)O)cn(C4CC4)c3c1Cl)C2 | 0.39 µg/mL (≈ 0.961 µM)
Cl.O.O=C(O)c1cn(-c2ccc(F)cc2)c2cc(N3CCN4CCC3CC4)c(F)cc2c1=O | 0.2 µg/mL

System: Escherichia coli
Test: Escherichia coli DNA cleavage endpoint value which is the minimum amount required (in micro g/mL) to induce detectable cleavage of supercoiled pBR322 substrate to linear form (gyrase)
Type: functional
Settings: read-out: MIC
Summary of the method: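 DNA gyrase A and B subunits were purified from E. coli overproducers. About 2 units of holoenzyme were incubated with pBR322 in Tris-HCl pH 7.5 containing MgCl2, spermidine, DTT, 0.2 mM ATP, BSA and tRNA. Drug was added as 2-fold serial dilutions, and reactions ran for 60 min at 25 °C. Reactions were stopped with SDS and proteinase K, then run on agarose and stained with ethidium. The endpoint was the lowest concentration giving detectable linear DNA.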

Compound | minimum concentration inducing gyrase-mediated DNA cleavage
O=C(O)c1cn(-c2ccc(F)cc2F)c2c(F)c(N3C[C@@H]4C[C@H]3CN4)c(F)cc2c1=O | 0.78 µg/mL
C=Cn1cc(C(=O)O)c(=O)c2cc(F)c(N3CC[C@H]4CCC(C3)N4C)cc21 | 6.25 µg/mL
CCn1cc(C(=O)O)c(=O)c2cc(F)c(N3C[C@H]4CC[C@@H](C3)N4C)c(F)c21 | 3.12 µg/mL
CN1[C@@H]2CC[C@H]1CN(c1c(F)cc3c(=O)c(C(=O)O)cn(C4CC4)c3c1Cl)C2 | 1.56 µg/mL
Cl.O.O=C(O)c1cn(-c2ccc(F)cc2)c2cc(N3CCN4CCC3CC4)c(F)cc2c1=O | 0.78 µg/mL

System: not listed separately
Test: In vitro antibacterial activity against Aerobically grown Pasteurella haemolytica (59B018)
Type: functional
Settings: Mannheimia haemolytica
Summary of the method: as §1

Compound | MIC
O=C(O)c1cn(-c2ccc(F)cc2F)c2c(F)c(N3C[C@@H]4C[C@H]3CN4)c(F)cc2c1=O | 0.05 µg/mL (≈ 0.115 µM)
C=Cn1cc(C(=O)O)c(=O)c2cc(F)c(N3CC[C@H]4CCC(C3)N4C)cc21 | 1.56 µg/mL (≈ 4.2 µM)
CCn1cc(C(=O)O)c(=O)c2cc(F)c(N3C[C@H]4CC[C@@H](C3)N4C)c(F)c21 | 0.39 µg/mL (≈ 1.03 µM)
CN1[C@@H]2CC[C@H]1CN(c1c(F)cc3c(=O)c(C(=O)O)cn(C4CC4)c3c1Cl)C2 | 0.2 µg/mL (≈ 0.493 µM)
Cl.O.O=C(O)c1cn(-c2ccc(F)cc2)c2cc(N3CCN4CCC3CC4)c(F)cc2c1=O | 0.1 µg/mL

System: Pasteurella multocida
Test: In vitro antibacterial activity against aerobically grown Pasteurella multocida (59A006)
Type: functional
Settings: not given
Summary of the method: as §1

Compound | MIC
O=C(O)c1cn(-c2ccc(F)cc2F)c2c(F)c(N3C[C@@H]4C[C@H]3CN4)c(F)cc2c1=O | 0.01 µg/mL (≈ 0.0231 µM)
C=Cn1cc(C(=O)O)c(=O)c2cc(F)c(N3CC[C@H]4CCC(C3)N4C)cc21 | 0.2 µg/mL (≈ 0.538 µM)
CCn1cc(C(=O)O)c(=O)c2cc(F)c(N3C[C@H]4CC[C@@H](C3)N4C)c(F)c21 | 0.2 µg/mL (≈ 0.53 µM)
CN1[C@@H]2CC[C@H]1CN(c1c(F)cc3c(=O)c(C(=O)O)cn(C4CC4)c3c1Cl)C2 | 0.05 µg/mL (≈ 0.123 µM)
Cl.O.O=C(O)c1cn(-c2ccc(F)cc2)c2cc(N3CCN4CCC3CC4)c(F)cc2c1=O | 0.02 µg/mL

System: Trueperella pyogenes
Test: In vitro antibacterial activity against anaerobically grown Actinomyces pyogenes (14D002)
Type: functional
Settings: not given
Summary of the method: as §2

Compound | MIC
O=C(O)c1cn(-c2ccc(F)cc2F)c2c(F)c(N3C[C@@H]4C[C@H]3CN4)c(F)cc2c1=O | 0.78 µg/mL (≈ 1.8 µM)
C=Cn1cc(C(=O)O)c(=O)c2cc(F)c(N3CC[C@H]4CCC(C3)N4C)cc21 | > 3.13 µg/mL
CCn1cc(C(=O)O)c(=O)c2cc(F)c(N3C[C@H]4CC[C@@H](C3)N4C)c(F)c21 | 6.25 µg/mL (≈ 16.6 µM)
CN1[C@@H]2CC[C@H]1CN(c1c(F)cc3c(=O)c(C(=O)O)cn(C4CC4)c3c1Cl)C2 | 3.13 µg/mL (≈ 7.71 µM)
Cl.O.O=C(O)c1cn(-c2ccc(F)cc2)c2cc(N3CCN4CCC3CC4)c(F)cc2c1=O | 3.13 µg/mL
